Consider three molecules from ChEMBL document CHEMBL1944570, “Discovery of 4''-ether linked azithromycin-quinolone hybrid series: influence of the central linker on the antibacterial activity” (ACS Med Chem Lett, 2011).

Assay [1] relates to Staphylococcus aureus. Briefly: Antibacterial activity against ciprofloxacin-resistant Staphylococcus aureus by agar microdilution method. Type of assay: functional. The method, boiled down: (§1)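 MIC by agar microdilution following NCCLS standards; strains drawn from the PLIVA Research Institute culture collection. MIC reported in μg/mL.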
The test system of assay [2] is Staphylococcus aureus. Kind of assay: Antibacterial activity against erythromycin-susceptible Staphylococcus aureus by agar microdilution method. The format is functional. Put shortly: (§2)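 Agar microdilution MIC per NCCLS standards against strains from the Pliva Research Institute culture collection; values in µg/mL. Panel included erythromycin-susceptible strains and strains with inducible or constitutive MLS resistance.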

The test system of assay [3] is Staphylococcus aureus. Kind of assay: Antibacterial activity against Staphylococcus aureus with inducible resistance to MLS by agar microdilution method. Type of assay: functional. Put shortly: as §1
The test system of assay [4] is Staphylococcus aureus. Kind of assay: Antibacterial activity against constitutive MLS resistant Staphylococcus aureus by agar microdilution method. Type of assay: functional. Put shortly:
as §1

Assay [5] has as its system Staphylococcus aureus. Kind of assay: Antibacterial activity against efflux mediated macrolide resistant Staphylococcus aureus by agar microdilution method. Type of assay: functional. The method, boiled down:
as §1

For assay [6], the system named is Streptococcus pneumoniae. Briefly: Antibacterial activity against erythromycin-susceptible Streptococcus pneumoniae by agar microdilution method. The format is functional. The method, boiled down: as §1
The test system of assay [7] is Streptococcus pneumoniae. Kind of assay: Antibacterial activity against constitutive MLS resistant Streptococcus pneumoniae by agar microdilution method. Type of assay: functional. Put shortly:
as §1

Assay [8] deals with Streptococcus pyogenes. Briefly: Antibacterial activity against erythromycin-susceptible Streptococcus pyogenes by agar microdilution method. Type of assay: functional. The method, boiled down: as §1
Assay [9] has as its system Streptococcus pyogenes. Kind of assay: Antibacterial activity against constitutive MLS resistant Streptococcus pyogenes by agar microdilution method. Type of assay: functional. The method, boiled down: as §1
Assay [10] concerns Streptococcus pyogenes. Briefly: Antibacterial activity against efflux mediated macrolide resistant Streptococcus pyogenes by agar microdilution method. The format is functional. The method, boiled down: as §1
Assay [11] has as its system Haemophilus influenzae. Briefly: Antibacterial activity against Haemophilus influenzae B0529 by agar microdilution method. The format is functional. Put shortly: as §2
Assay [12] has as its system Moraxella catarrhalis. Kind of assay: Antibacterial activity against Moraxella catarrhalis by agar microdilution method. The format is functional. The method, boiled down: as §2
Assay [13] in a line: Inhibition of protein synthesis using Escherichia coli S30 extracts preincubated for 10 mins measured after 50 mins by luciferase reporter gene assay. The format is functional. Background: Reporter assays use an easily measured gene product as a stand-in for the process of interest.
Assay [14] in a line: Inhibition of Escherichia coli DNA gyrase-mediated supercoiling of relaxed pBR322 DNA.
The nature of assay [15]: Inhibition of Escherichia coli topoisomerase 4-mediated relaxation of supercoiled pBR322 DNA.
Assay [16] concerns Streptococcus pneumoniae. Briefly: Antibacterial activity against efflux mediated macrolide resistant Streptococcus pneumoniae by agar microdilution method. The format is functional. The method, boiled down: as §1
Assay [17] concerns Streptococcus pyogenes. Briefly: Antibacterial activity against Streptococcus pyogenes with inducible resistance to MLS by agar microdilution method. The format is functional. Put shortly:
as §1

Molecules are shown by their SMILES. Converted amounts (≈) assume the structure as drawn.

By IC50 is commonly meant the concentration at which inhibition is half-maximal. High values mean weaker potency, low ones greater potency. As for `CC[C@H]1OC(=O)[C@H](C)[C@@H](O[C@H]2C[C@@](C)(OC)[C@@H](OCCNCCOCCNc3cc4c(=O)c(C(=O)O)cn(C5CC5)c4cc3Cl)[C@H](C)O2)[C@H](C)[C@@H](O[C@@H]2O[C@H](C)C[C@H](N(C)C)[C@H]2O)[C@](C)(O)C[C@@H](C)CN(C)[C@H](C)[C@@H](O)[C@]1(C)O`, the MIC in assay [1] is not below 64 µg/mL; in assay [2] it was not above 0.125 µg/mL; in [3], 0.25 µg/mL (≈ 0.219 µM); in assay [4] it was 64 µg/mL (≈ 56.1 µM); in assay [5], 0.5 µg/mL (≈ 0.438 µM); in assay [6], not above 0.125 µg/mL. In addition, the MIC was 0.25 µg/mL (≈ 0.219 µM) in [7]; not above 0.125 µg/mL in assay [8]; 1 µg/mL (≈ 0.877 µM) in assay [9]; 0.125 µg/mL (≈ 0.11 µM) in assay [10]; 0.5 µg/mL (≈ 0.438 µM) in assay [11]; 0.125 µg/mL (≈ 0.11 µM) in assay [12]. In addition, the IC50 amounted to 0.35 µM in assay [13], 60 µM in [14] and 50 µM in assay [15].
Turning to `O=C(O)c1cn(C2CC2)c2cc(N3CCNCC3)c(F)cc2c1=O` [CIPROFLOXACIN], the MIC in [1] was not below 64 µg/mL; in [3], not above 0.125 µg/mL; in [5], not above 0.125 µg/mL; in [6], not above 0.125 µg/mL; in assay [7], 0.25 µg/mL (≈ 0.754 µM); in assay [16], 0.25 µg/mL (≈ 0.754 µM). Besides, the MIC in assay [8] was 2 µg/mL (≈ 6.04 µM); in [17] it was 0.25 µg/mL (≈ 0.754 µM); in assay [9], 0.5 µg/mL (≈ 1.51 µM); in assay [10], not above 0.125 µg/mL; in [11], not above 0.125 µg/mL; in assay [12], 0.125 µg/mL (≈ 0.377 µM). For the same molecule, the IC50 in [13] is more than 50 µM; in assay [14] it was 0.8 µM; in assay [15] it was 3 µM.
Turning to `CC[C@H]1OC(=O)[C@H](C)C(=O)[C@H](C)[C@@H](O[C@@H]2O[C@H](C)C[C@H](N(C)C)[C@H]2O)[C@](C)(OC)C[C@@H](C)C(=O)[C@H](C)[C@H]2N(CCCCn3cnc(-c4cccnc4)c3)C(=O)O[C@]12C` [TELITHROMYCIN], the MIC in assay [1] was not below 64 µg/mL; in assay [2] it was not above 0.125 µg/mL; in assay [3], 0.5 µg/mL (≈ 0.616 µM); in [4], more than 64 µg/mL; in assay [5] it was 0.25 µg/mL (≈ 0.308 µM); in [6], not above 0.125 µg/mL. Besides, the MIC in assay [16] is 0.5 µg/mL (≈ 0.616 µM); in [8], not above 0.125 µg/mL; in assay [9], 4 µg/mL (≈ 4.93 µM); in assay [10], 0.25 µg/mL (≈ 0.308 µM); in [11] it was 1 µg/mL (≈ 1.23 µM); in [12], not above 0.125 µg/mL. The values for the half-inhibitory concentration (IC50) in assay [13], in [14] and in [15] were 0.23 µM, more than 50 µM and more than 50 µM, respectively.
